These results are taken from paper PMC11168086 (RSC Advances, 2024).

Values after ≈ are worked out from the molar mass of the structure shown.

A short description of data set [1]: Kinetic aqueous solubility. It is filed as physicochemical. Particulars: PBS buffer, pH 7.4, aqueous buffer, kinetic from dmso stock. In short, it runs like this: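 10 mM DMSO stocks were diluted into PBS pH 7.4 to a 500 μM target and shaken 2 h at room temperature. Samples were vacuum-filtered, diluted with acetonitrile to prevent precipitation, and scanned by UV-vis over 250–500 nm. Concentration was derived from a 3-point calibration at each compound's λmax.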

Data set [2] in a line: Intestinal-specific PAMPA. Particulars: pH 6.5. It is filed as in vitro ADME. In short, it runs like this: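 Donor solutions at nominal 500 μM came from 10 mM DMSO stocks diluted in phosphate donor buffer, pH 6.5. The acceptor buffer held 5% DMSO. The membrane was phosphatidylcholine plus cholesterol in chloroform/dodecane/hexane (5:25:70 v/v). Plates were incubated 4 h at 37 °C, covered. Acceptor UV-vis absorbance was read over 250–500 nm. Pa was calculated by the Wohnsland–Faller equation from acceptor versus equilibrium absorbance at λmax.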

Data set [3] deals with MCF7 (breast cancer) cells. The data set can be described thus: MTT antiproliferative assay, MCF7. The class given is cell-based, human. The conditions noted are these: for IC50: Homo sapiens, MCF7, 72 h, MCF-7, MTT, 72 h; for Lipophilic efficiency (LipE = pIC50 – logP): MCF-7. In short, it runs like this:
(§1)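 Cells from ECACC were grown in MEM with 10% FBS, non-essential amino acids and penicillin-streptomycin, at 37 °C and 5% CO2. Cells were seeded at 5000 per well, left overnight, then exposed to test compound 72 h. MTT was added for 4 h, and formazan was dissolved in DMSO (60 min, 37 °C) and read at 545 nm. Compounds giving >50% inhibition at 10 μM were rerun over 0.1–30 μM for IC50. Two independent experiments used five wells each, with cisplatin as positive control.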

Data set [4] relates to HeLa (cervical cancers) cells. Nature of the data set: MTT antiproliferative assay, HeLa. It is filed as cell-based, human. The conditions noted are these: for IC50: Homo sapiens, 72 h. In short, it runs like this:
as §1

For data set [5], the system named is MDA-MB-231 (breast cancer) cells. Nature of the data set: MTT antiproliferative assay, MDA-MB-231. The class given is cell-based, human. Particulars: for IC50: Homo sapiens, MDA-MB-231, 72 h, MDA-MB-231, MTT, 72 h; for Lipophilic efficiency (LipE = pIC50 – logP): MDA-MB-231. In short, it runs like this: as §1
For data set [6], the system named is A2780 (ovarian cancer) cells. Nature of the data set: MTT antiproliferative assay, A2780. The conditions noted are these: for Lipophilic efficiency (LipE = pIC50 – logP): A2780; for IC50: Homo sapiens, A2780, 72 h. The class given is cell-based, human. In short, it runs like this:
as §1

On to `C=C(C)[C@@H]1CC[C@@H](C)C[C@H]1OCc1ccccc1` [Compound 2a, O-benzyl isopulegol], for which the kinetic solubility at 2 h in data set [1] turned out to be 1.1 ± 0.01 µM (≈ 0.269 µg/mL).
On to `C=C(C)[C@@H]1CC[C@@H](C)C[C@H]1OCc1ccc(F)cc1` [Compound 2b], for which the Papp at 4 h, 500 μM in data set [2] came to 50.7 ± 4.7 ×10⁻⁶ cm/s. The compound also returned a solubility (kinetic) at 2 h in data set [1] of 90 ± 4.8 µM (≈ 23.6 µg/mL).
In the case of `C=C(C)[C@@H]1CC[C@@H](C)C[C@H]1OCc1ccc(OC)cc1` [Compound 2c], the Papp at 4 h, 500 μM in data set [2] worked out at 26.1 ± 5.4 ×10⁻⁶ cm/s. The compound also showed a kinetic solubility at 2 h in data set [1] of 247 ± 2.8 µM (≈ 67.8 µg/mL).
In the case of `C[C@@H]1CC[C@@H]([C@](C)(O)CNCc2ccccc2)[C@H](OCc2ccccc2)C1` [Compound 6a], the IC50 in data set [3] turned out to be 2.3 µM; in data set [4], 2.8 µM; in data set [5] it was 3.4 µM; in data set [6], 2.6 µM. The “Lipophilic efficiency (LipE = pIC50 – logP)” value is given as 0.18 in data set [3], 0.09 in data set [4], 0.01 in data set [5] and 0.12 in data set [6]. For the same compound, the kinetic solubility at 2 h in data set [1] turned out to be 3.3 ± 0.01 µM (≈ 1.21 µg/mL).
As to `C[C@@H]1CC[C@@H]([C@](C)(O)CNCc2ccc(F)cc2)[C@H](OCc2ccccc2)C1` [Compound 7a], the IC50 in data set [3] was found to be 20.3 µM; in data set [4], 24.3 µM. Also, in data set [1], the kinetic solubility at 2 h was found to be 2.5 ± 0.1 µM (≈ 0.964 µg/mL).
Consider `C[C@@H]1CC[C@@H]([C@](C)(O)CNCc2cccc(F)c2)[C@H](OCc2ccccc2)C1` [Compound 8a], for which the IC50 in data set [3] came out at 3.5 µM; in data set [4], 5.2 µM; in data set [5] it was 9.9 µM; in data set [6] it was 9.3 µM. Further, the “Lipophilic efficiency (LipE = pIC50 – logP)” value in data set [3] was 0.17; in data set [4], 0.00; in data set [5], −0.28; in data set [6], −0.25. The compound further had a Papp at 4 h, 500 μM in data set [2] of 9.8 ± 1.2 ×10⁻⁶ cm/s. This compound yielded a solubility (kinetic) at 2 h in data set [1] of 31.8 ± 1 µM (≈ 12.3 µg/mL).
Regarding `C[C@@H]1CC[C@@H]([C@](C)(O)CNCc2ccccc2F)[C@H](OCc2ccccc2)C1` [Compound 9a], in data set [3], half-maximal inhibition (IC50) required 8.6 µM and the “Lipophilic efficiency (LipE = pIC50 – logP)” value is given as −0.21. Besides, in data set [4], the “Lipophilic efficiency (LipE = pIC50 – logP)” value is recorded as −0.09 and the IC50 stood at 6.5 µM. Also, in data set [1], the solubility (kinetic) at 2 h turned out to be 1.4 ± 0.02 µM (≈ 0.54 µg/mL).
On to `COc1ccc(CNC[C@@](C)(O)[C@@H]2CC[C@@H](C)C[C@H]2OCc2ccccc2)cc1` [Compound 10a], for which the IC50 in data set [3] turned out to be 1.9 µM; in data set [4], 4.3 µM; in data set [5], 5.7 µM; in data set [6] it was 7.3 µM. For the same compound, the “Lipophilic efficiency (LipE = pIC50 – logP)” value in data set [3] is 0.32; in data set [4], −0.03; in data set [5], −0.15; in data set [6], −0.25. For the same compound, the Papp at 4 h, 500 μM in data set [2] came to 20.6 ± 1.4 ×10⁻⁶ cm/s. Moreover, the kinetic solubility at 2 h in data set [1] was found to be 25.7 ± 1 µM (≈ 10.2 µg/mL).
On to `COc1cccc(CNC[C@@](C)(O)[C@@H]2CC[C@@H](C)C[C@H]2OCc2ccccc2)c1` [Compound 11a], for which the IC50 in data set [3] was 2 µM; in data set [4], 6.3 µM; in data set [5], 11.7 µM; in data set [6], 12.5 µM. Further, the “Lipophilic efficiency (LipE = pIC50 – logP)” value in data set [3] is listed as 0.32; in data set [4], −0.19. This compound also registered a Papp at 4 h, 500 μM in data set [2] of 1.8 ± 0.5 ×10⁻⁶ cm/s. This compound displayed a kinetic solubility at 2 h in data set [1] of 82 ± 2.2 µM (≈ 32.6 µg/mL).
As for `COc1ccccc1CNC[C@@](C)(O)[C@@H]1CC[C@@H](C)C[C@H]1OCc1ccccc1` [Compound 12a], the IC50 in data set [3] stood at 4.2 µM; in data set [4], 4.6 µM; in data set [5], 12.8 µM; in data set [6], 7.4 µM. Moreover, the “Lipophilic efficiency (LipE = pIC50 – logP)” value is recorded as −0.01 in data set [3], −0.05 in data set [4] and −0.26 in data set [6]. In data set [2], the Papp at 4 h, 500 μM stood at 49.2 ± 4 ×10⁻⁶ cm/s. Further, the kinetic solubility at 2 h in data set [1] stood at 270 ± 21 µM (≈ 107 µg/mL).
`C[C@@H]1CC[C@@H]([C@](C)(O)CNCc2cccc3ccccc23)[C@H](OCc2ccccc2)C1` [Compound 13a]: the IC50 turned out to be 4.3 µM in data set [3], 5.4 µM in data set [4], 25 µM in data set [5] and 13.7 µM in data set [6]. The “Lipophilic efficiency (LipE = pIC50 – logP)” value in data set [3] is listed as −0.94; in data set [4], −1.04. In data set [1], the kinetic solubility at 2 h stood at 2.1 ± 0.1 µM (≈ 0.877 µg/mL).
Turning to `C[C@@H]1CC[C@@H]([C@](C)(O)Cn2ccnc2)[C@H](OCc2ccccc2)C1` [Compound 14a], in data set [4], the IC50 turned out to be 24.5 µM. The compound further registered a kinetic solubility at 2 h in data set [1] of 4.1 ± 0.7 µM (≈ 1.35 µg/mL).
For `C[C@@H]1CC[C@@H]([C@](C)(O)Cn2cnc3ccccc32)[C@H](OCc2ccccc2)C1` [Compound 15a], the IC50 was found to be 7 µM in data set [3], 11.6 µM in data set [4], 16.7 µM in data set [5] and 12.3 µM in data set [6]. For the same compound, the “Lipophilic efficiency (LipE = pIC50 – logP)” value in data set [3] stood at 0.02. The compound further had a Papp at 4 h, 500 μM in data set [2] of 39.3 ± 4.2 ×10⁻⁶ cm/s. For the same compound, the solubility (kinetic) at 2 h in data set [1] was 38.7 ± 2 µM (≈ 14.6 µg/mL).
For `C[C@@H]1CC[C@@H]([C@@](C)(O)Cn2cnc3ccccc32)[C@H](OCc2ccccc2)C1` [Compound 15b], the IC50 in data set [3] was 9.4 µM; in data set [4], 6.5 µM; in data set [5], 27.6 µM; in data set [6], 10.9 µM. The “Lipophilic efficiency (LipE = pIC50 – logP)” value in data set [3] is −0.10; in data set [4], 0.06. Also, the Papp at 4 h, 500 μM in data set [2] was determined as 26.3 ± 4.6 ×10⁻⁶ cm/s. This compound also displayed a kinetic solubility at 2 h in data set [1] of 34.6 ± 1.1 µM (≈ 13.1 µg/mL).
In data set [1], `C=C(COCc1ccccc1)[C@@H]1CC[C@@H](C)C[C@H]1OCc1ccccc1` [Compound 30a] gave a solubility (kinetic) at 2 h of 40.8 ± 5 µM (≈ 14.3 µg/mL).
Same read-out and setting: the result for `C=C(COCc1ccc(F)cc1)[C@@H]1CC[C@@H](C)C[C@H]1OCc1ccc(F)cc1` [Compound 30b] reads 17.6 ± 0.6 µM (≈ 6.8 µg/mL).
Regarding `C=C(COCc1ccc(OC)cc1)[C@@H]1CC[C@@H](C)C[C@H]1OCc1ccc(OC)cc1` [Compound 30c], the IC50 in data set [4] came out at 24.7 µM. The same compound yielded a solubility (kinetic) at 2 h in data set [1] of 31.5 ± 1.3 µM (≈ 12.9 µg/mL).
Take `C[C@@H]1CC[C@@H]([C@](O)(CNCc2ccccc2)COCc2ccccc2)[C@H](OCc2ccccc2)C1` [Compound 34a]: the IC50 in data set [3] worked out at 2 µM; in data set [4], 2.6 µM; in data set [5], 4 µM; in data set [6] it was 4.1 µM. For the same compound, the “Lipophilic efficiency (LipE = pIC50 – logP)” value in data set [3] is −1.05; in data set [4], −1.16; in data set [5], −1.35; in data set [6], −1.36. Besides, in data set [1], the kinetic solubility at 2 h turned out to be 2.8 ± 0.2 µM (≈ 1.33 µg/mL).
As to `C[C@@H]1CC[C@@H]([C@@](O)(CNCc2ccccc2)COCc2ccccc2)[C@H](OCc2ccccc2)C1` [Compound 34b], the IC50 is 3.7 µM in data set [3], 2.3 µM in data set [4], 3.4 µM in data set [5] and 3.3 µM in data set [6]. Moreover, the “Lipophilic efficiency (LipE = pIC50 – logP)” value in data set [3] is listed as −1.32; in data set [4], −1.11; in data set [5], −1.28; in data set [6], −1.26. The same compound had a solubility (kinetic) at 2 h in data set [1] of 8 ± 1 µM (≈ 3.79 µg/mL).
`C[C@@H]1CC[C@@H]([C@](O)(CNCc2cccc3ccccc23)COCc2ccccc2)[C@H](OCc2ccccc2)C1` [Compound 41a]: the IC50 in data set [3] is 5.9 µM; in data set [4], 2.6 µM; in data set [5] it was 3.6 µM; in data set [6], 5 µM. Also, the “Lipophilic efficiency (LipE = pIC50 – logP)” value in data set [3] is recorded as −2.64; in data set [4], −2.28; in data set [5] it was −2.42; in data set [6], −2.57. In addition, in data set [1], the kinetic solubility at 2 h came to 1 ± 0.03 µM (≈ 0.524 µg/mL).
Consider `C[C@@H]1CC[C@@H]([C@@](O)(CNCc2cccc3ccccc23)COCc2ccccc2)[C@H](OCc2ccccc2)C1` [Compound 41b], for which the IC50 in data set [3] was determined as 5.7 µM; in data set [4], 2.5 µM; in data set [5], 2.6 µM; in data set [6] it was 4.1 µM. Also, the “Lipophilic efficiency (LipE = pIC50 – logP)” value was −2.62 in data set [3], −2.27 in data set [4], −2.28 in data set [5] and −2.48 in data set [6]. In data set [1], this compound gave a solubility (kinetic) at 2 h of 0.5 ± 0.01 µM (≈ 0.262 µg/mL).
Take `C[C@@H]1CC[C@@H]([C@@](O)(COCc2ccccc2)Cn2ccnc2)[C@H](OCc2ccccc2)C1` [Compound 42a]: in data set [1], the kinetic solubility at 2 h was 7.7 ± 0.7 µM (≈ 3.35 µg/mL).
As for `C[C@@H]1CC[C@@H]([C@](O)(COCc2ccccc2)Cn2ccnc2)[C@H](OCc2ccccc2)C1` [Compound 42b], the solubility (kinetic) at 2 h in data set [1] was 5.2 ± 0.3 µM (≈ 2.26 µg/mL).
